# Test results from ChEMBL document CHEMBL1158339, “Synthesis and anti-microbial screening of some Schiff bases of 3-amino-6,8-dibromo-2-phenylquinazolin-4(3H)-ones” (2009).
# Columns and labels:
# Assay type in all cases: functional
# Staphylococcus aureus [1] = experiment: Antibacterial activity against Staphylococcus aureus ATCC 9144 after 24 hrs by paper disk diffusion technique
# Procedure, shortened: (§1)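 Paper disc diffusion. Nutrient agar autoclaved 120 °C, 30 min, then inoculated at 40–50 °C with 1 ml/100 ml of a 10⁵ cfu/ml suspension matched to McFarland standard and poured to 3–4 mm. Discs impregnated with compound in dimethyl formamide are laid on the solidified agar. Plates are held 1 h at room temperature, then 24 h at 37 °C.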
# [2] = tested on: Staphylococcus epidermidis; experiment: Antibacterial activity against Staphylococcus epidermidis ATCC 155 after 24 hrs by paper disk diffusion technique; procedure, shortened: as §1
# Micrococcus luteus [3] = experiment: Antibacterial activity against Micrococcus luteus ATCC 4698 after 24 hrs by paper disk diffusion technique; procedure, shortened: as §1
# Bacillus cereus [4] = experiment: Antibacterial activity against Bacillus cereus ATCC 11778 after 24 hrs by paper disk diffusion technique; procedure, shortened: as §1
# Escherichia coli [5] = experiment: Antibacterial activity against Escherichia coli ATCC 25922 after 24 hrs by paper disk diffusion technique; procedure, shortened: as §1
# Pseudomonas aeruginosa [6] = experiment: Antibacterial activity against Pseudomonas aeruginosa ATCC 2853 after 24 hrs by paper disk diffusion technique; procedure, shortened: as §1
# Klebsiella pneumoniae [7] = experiment: Antibacterial activity against Klebsiella pneumoniae ATCC 11298 after 24 hrs by paper disk diffusion technique; procedure, shortened: as §1
# Aspergillus niger [8] = experiment: Antifungal activity against Aspergillus niger ATCC 9029 after 48 hrs by paper disk diffusion technique
# Procedure, shortened: (§2)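 Fungal disc diffusion. Autoclaved (120 °C, 30 min) medium is inoculated at 40–50 °C with 1 ml/100 ml of a 10⁵ cfu/ml McFarland-matched suspension and poured to 3–4 mm. Compound-impregnated paper discs in dimethyl formamide are applied. Plates are held 1 h at room temperature, then incubated 48 h at 37 °C.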
# Aspergillus fumigatus [9] = experiment: Antifungal activity against Aspergillus fumigatus ATCC 46645 after 48 hrs by paper disk diffusion technique; procedure, shortened: as §2
# Staphylococcus aureus [10] = experiment: Antibacterial activity against Staphylococcus aureus ATCC 9144 after 24 hrs by agar streak dilution method; conditions: ATCC 9144, 24 h
# Procedure, shortened: (§3)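 Agar streak dilution MIC. Stock […] in dimethyl formamide. Graded quantities go into molten sterile nutrient agar, poured at 40–50 °C to 3–4 mm depth and left to solidify. Plates are streaked with about 10⁵ cfu/ml bacterial suspension and incubated 24 h at 37 °C. MIC is the lowest concentration with no visible growth.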
# [11] = tested on: Staphylococcus epidermidis; experiment: Antibacterial activity against Staphylococcus epidermidis ATCC 155 after 24 hrs by agar streak dilution method; conditions: ATCC 155, 24 h; procedure, shortened: as §3
# Micrococcus luteus [12] = experiment: Antibacterial activity against Micrococcus luteus ATCC 4698 after 24 hrs by agar streak dilution method; conditions: NCTC 2665, 24 h; procedure, shortened: as §3
# Bacillus cereus [13] = experiment: Antibacterial activity against Bacillus cereus ATCC 11778 after 24 hrs by agar streak dilution method; conditions: ATCC 11778, 24 h; procedure, shortened: as §3
# Escherichia coli [14] = experiment: Antibacterial activity against Escherichia coli ATCC 25922 after 24 hrs by agar streak dilution method; conditions: ATCC 25922, 24 h; procedure, shortened: as §3
# Pseudomonas aeruginosa [15] = experiment: Antibacterial activity against Pseudomonas aeruginosa ATCC 2853 after 24 hrs by agar streak dilution method; conditions: ATCC 2853, 24 h; procedure, shortened: as §3
# Klebsiella pneumoniae [16] = experiment: Antibacterial activity against Klebsiella pneumoniae ATCC 11298 after 24 hrs by agar streak dilution method; conditions: ATCC 11298, 24 h; procedure, shortened: as §3
# Aspergillus niger [17] = experiment: Antifungal activity against Aspergillus niger ATCC 9029 after 48 hrs by agar streak dilution method; conditions: ATCC 9029, 48 h
# Procedure, shortened: as §3, with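 “Fungal agar” for “Agar”, “dilution.” for “dilution MIC.”, “Sabouraud dextrose” for “nutrient”, “inoculated” for “streaked”, “cfu/ml” for “cfu/ml bacterial”, “48” for “24”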
# Aspergillus fumigatus [18] = experiment: Antifungal activity against Aspergillus fumigatus ATCC 46645 after 48 hrs by agar streak dilution method; conditions: ATCC 46645, 48 h
# Procedure, shortened: as §3, with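 “Fungal agar” for “Agar”, “dilution.” for “dilution MIC.”, “Sabouraud dextrose” for “nutrient”, “inoculated” for “streaked”, “cfu/ml” for “cfu/ml bacterial”, “48” for “24”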
# Aspergillus niger [19] = experiment: Antifungal activity against Aspergillus niger ATCC 9029 at 100 ug/disk after 48 hrs by paper disk diffusion technique; conditions: ATCC 9029, 48 h, read-out: IZ
# Procedure, shortened: (§4)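 Paper disc diffusion: autoclaved medium at 40–50 °C was seeded at 1 ml/100 ml with a suspension of about 10⁵ cfu/ml matched to McFarland standard and poured 3–4 mm deep. Discs impregnated with compound in dimethylformamide were placed on the set medium. There was 1 h pre-incubation at room temperature, then 48 h at 37 °C. Ketoconazole disc served as reference.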
# Aspergillus fumigatus [20] = experiment: Antifungal activity against Aspergillus fumigatus ATCC 46645 at 100 ug/disk after 48 hrs by paper disk diffusion technique; conditions: ATCC 46645, 48 h, read-out: IZ; procedure, shortened: as §4
MIC (Staphylococcus aureus [10]),MIC [11],MIC (Micrococcus luteus [12]),MIC (Bacillus cereus [13]),MIC (Escherichia coli [14]),MIC (Pseudomonas aeruginosa [15]),MIC (Klebsiella pneumoniae [16]),MIC (Aspergillus niger [17]),MIC (Aspergillus fumigatus [18]),Structure (SMILES),inhibition zone (IZ) (Staphylococcus aureus [1]),inhibition zone (IZ) [2],inhibition zone (IZ) (Micrococcus luteus [3]),inhibition zone (IZ) (Bacillus cereus [4]),inhibition zone (IZ) (Escherichia coli [5]),inhibition zone (IZ) (Pseudomonas aeruginosa [6]),inhibition zone (IZ) (Klebsiella pneumoniae [7]),inhibition zone (IZ) (Aspergillus niger [8]),inhibition zone (IZ) (Aspergillus fumigatus [9]),zone of inhibition at 100 µg/disc (Aspergillus niger [19]),zone of inhibition at 100 µg/disc (Aspergillus fumigatus [20])
17.3 µg/mL,20.9 µg/mL,17.2 µg/mL,19.3 µg/mL,21.8 µg/mL,22.6 µg/mL,19 µg/mL,9.1 µg/mL,10.7 µg/mL,O=c1c2cc(Br)cc(Br)c2nc(-c2ccccc2)n1/N=C/c1ccc(O)cc1,24 mm,22 mm,26 mm,21 mm,23 mm,25 mm,27 mm,24 mm,21 mm,–,–
22.4 µg/mL,21.8 µg/mL,27.4 µg/mL,32.8 µg/mL,30.2 µg/mL,34.2 µg/mL,35.7 µg/mL,14.4 µg/mL,10.9 µg/mL,O=c1c2cc(Br)cc(Br)c2nc(-c2ccccc2)n1/N=C/c1ccc([N+](=O)[O-])cc1,22 mm,22 mm,23 mm,20 mm,23 mm,21 mm,20 mm,24 mm,25 mm,–,–
18.9 µg/mL,19.1 µg/mL,18.8 µg/mL,21.7 µg/mL,18.2 µg/mL,19.3 µg/mL,16.7 µg/mL,8.6 µg/mL,10.1 µg/mL,COc1cc(/C=N/n2c(-c3ccccc3)nc3c(Br)cc(Br)cc3c2=O)cc(OC)c1OC,26 mm,25 mm,24 mm,23 mm,27 mm,24 mm,28 mm,26 mm,24 mm,–,–
22.6 µg/mL,21.8 µg/mL,30.1 µg/mL,23.6 µg/mL,19.8 µg/mL,36.1 µg/mL,34.6 µg/mL,10.7 µg/mL,11.6 µg/mL,O=c1c2cc(Br)cc(Br)c2nc(-c2ccccc2)n1/N=C/c1cccc([N+](=O)[O-])c1,21 mm,22 mm,23 mm,22 mm,26 mm,19 mm,21 mm,25 mm,23 mm,–,–
35.4 µg/mL,33.6 µg/mL,31.8 µg/mL,29.4 µg/mL,33.4 µg/mL,28.7 µg/mL,27.7 µg/mL,9.7 µg/mL,11.1 µg/mL,O=c1c2cc(Br)cc(Br)c2nc(-c2ccccc2)n1/N=C/c1ccccc1,17 mm,18 mm,19 mm,20 mm,17 mm,19 mm,21 mm,24 mm,22 mm,–,–
21.8 µg/mL,21.3 µg/mL,28.2 µg/mL,19.9 µg/mL,20.4 µg/mL,37.2 µg/mL,24.3 µg/mL,12.2 µg/mL,13.6 µg/mL,O=c1c2cc(Br)cc(Br)c2nc(-c2ccccc2)n1/N=C/c1ccccc1O,20 mm,24 mm,18 mm,21 mm,22 mm,17 mm,22 mm,22 mm,23 mm,–,–

Structure (SMILES),MIC (Staphylococcus aureus [10]),MIC [11],MIC (Micrococcus luteus [12]),MIC (Bacillus cereus [13]),MIC (Escherichia coli [14]),MIC (Pseudomonas aeruginosa [15]),MIC (Klebsiella pneumoniae [16]),MIC (Aspergillus niger [17]),MIC (Aspergillus fumigatus [18]),inhibition zone (IZ) (Staphylococcus aureus [1]),inhibition zone (IZ) [2],inhibition zone (IZ) (Micrococcus luteus [3]),inhibition zone (IZ) (Bacillus cereus [4]),inhibition zone (IZ) (Escherichia coli [5]),inhibition zone (IZ) (Pseudomonas aeruginosa [6]),inhibition zone (IZ) (Klebsiella pneumoniae [7]),inhibition zone (IZ) (Aspergillus niger [8]),inhibition zone (IZ) (Aspergillus fumigatus [9]),zone of inhibition at 100 µg/disc (Aspergillus niger [19]),zone of inhibition at 100 µg/disc (Aspergillus fumigatus [20])
CC(=O)N1CCN(c2ccc(OCC3COC(Cn4ccnc4)(c4ccc(Cl)cc4Cl)O3)cc2)CC1 (configuration not stated) [KETOCONAZOLE],–,–,–,–,–,–,–,6.1 µg/mL,0.23 µg/mL,–,–,–,–,–,–,–,–,–,30 mm,29 mm
